# Measured values as given in PMC4430358 (Bioorganic & medicinal chemistry letters, 2015).
# Entries after “also recorded” stand apart in the source; their conditions may differ.
# Columns and labels:
# Rat pharmacokinetics = assay type: in vivo; conditions: 1 mg/kg oral gavage in neat Labrasol; for plasma levels after oral gavage: LLOQ approximately 20 nM
# [1] = Solubility in aqueous systems; assay type: physicochemical
# CXCR2 = target: T1, CXCR2 (Homo sapiens, UniProt P25025); assay: PathHunter β-arrestin assay; assay type: cell-based
# T1 sequence (P25025 1-360): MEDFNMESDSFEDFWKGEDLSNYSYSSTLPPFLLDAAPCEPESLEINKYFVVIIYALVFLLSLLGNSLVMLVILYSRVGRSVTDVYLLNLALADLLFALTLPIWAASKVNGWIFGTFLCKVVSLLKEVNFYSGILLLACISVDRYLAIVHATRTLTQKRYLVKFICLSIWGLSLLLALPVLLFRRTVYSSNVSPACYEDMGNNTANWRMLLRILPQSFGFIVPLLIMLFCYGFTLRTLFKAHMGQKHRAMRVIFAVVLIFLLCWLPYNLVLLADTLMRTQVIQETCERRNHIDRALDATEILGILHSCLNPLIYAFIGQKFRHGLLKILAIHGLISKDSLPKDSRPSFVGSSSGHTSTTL
# [2] = Metabolic stability in rat liver microsomes; assay type: in vitro ADME
# Outline: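 Test compound at 1 μM incubated with isolated rat liver microsomes for 60 min at 37 °C. Samples analysed by LC-MS at 0 and 60 min. Result expressed as percent parent remaining at 60 min.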
# [3] = Metabolic stability in monkey liver microsomes; assay type: in vitro ADME; conditions: Microsome stability (% remaining @ 60 min) monkey, 37°C, LC-MS
# Sprague-Dawley rats = assay: Ozone rat model of pulmonary inflammation; assay type: in vivo; conditions: 1 mg/kg IV at t = 0, 5 and 9 h; 1 ppm ozone 4 h; BALF at 24 h
# Outline: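 Sprague-Dawley rats, n = 4 per cohort, given IV vehicle (negative and positive groups) or test compound at 1 mg/kg at t = 0. They were then exposed to air (negative) or 1 ppm ozone for 4 h and redosed at 5 and 9 h. At 24 h rats were sacrificed and BALF collected. Cells were spun down, Wright-Giemsa stained and counted. BALF protein was measured by Bradford assay.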
# [4] = system: GROα-mediated intracellular calcium release in isolated human PMNs; assay: Inhibition of GROα-mediated intracellular calcium release in isolated human PMNs; assay type: cell-based; conditions: for fold drop in activity relative to compound 5: PMN calcium release assay; for activity in the PMN assay: compared to compound 5
# healthy subjects = conditions: clinical evaluation; cited from earlier work
structure (smiles),measurement,setting,value
O=C(Nc1ccc(F)cc1)c1ccc(SCc2ccccc2B(O)O)nc1 [Compound 5],Rat PK AUC Oral,Rat pharmacokinetics,<LLOQ
same,plasma levels after oral gavage,Rat pharmacokinetics,< 20 nM
same,solubility in aqueous systems,[1],insolubility in aqueous systems
"O=C(Nc1ccc(F)cc1)c1ccc(SCc2cc(OC(F)(F)F)ccc2B(O)O)nc1 [Compound 6, 6-(2-boronic acid-5-trifluoromethoxy-benzylsulfanyl)-N-(4-fluoro-phenyl)-nicotinamide]",mode of action,CXCR2,full antagonist
same,"remaining at 1 h, 1 μM",[2],> 90%
same,"remaining at 1 h, 1 μM",[3],> 90%
same,Rat PK AUC Oral,Rat pharmacokinetics,<LLOQ
same,plasma levels after oral gavage,Rat pharmacokinetics,< 20 nM
same,solubility in aqueous systems,[1],insolubility in aqueous systems
same,PMN influx to the lungs (BALF),Sprague-Dawley rats,significantly decreased PMN influx to the lungs to near undetectable levels; also recorded: potent inhibition of PMN recruitment; also recorded: potent inhibition of neutrophil influx
same,macrophage influx (BALF),Sprague-Dawley rats,significantly decreased
O=C(Nc1ccc(F)cc1)c1ccc(SCc2cccc(B(O)O)c2)nc1 [Compound 8],fold drop in activity relative to compound 5,[4],30 fold
O=C(Nc1ccc(F)cc1)c1ccc(SCCCCB(O)O)nc1 [Compound 10],fold drop in activity relative to compound 5,[4],18 fold
O=C(Nc1ccc(F)cc1)c1ccc(SCCc2ccccc2B(O)O)nc1 [Compound 11],fold drop in activity relative to compound 5,[4],10 fold
COc1cc(CSc2ccc(C(=O)Nc3ccc(F)cc3)cn2)c(B(O)O)cc1OC [Compound 12],activity in the PMN assay,[4],complete lack of activity
O=C(Nc1ccc(F)cc1)c1ccc(SCc2cc3c(cc2B(O)O)OCO3)nc1 [Compound 13],activity in the PMN assay,[4],complete lack of activity
COc1ccc(B(O)O)c(CSc2ccc(C(=O)Nc3ccc(F)cc3)cn2)c1 [Compound 14],fold drop in activity relative to compound 5,[4],2 fold
O=C(Nc1ccc(F)cc1)c1ccc(SCc2cc(F)ccc2B(O)O)nc1 [Compound 15],activity in the PMN assay,[4],equipotent
CC[C@@H](Nc1c(Nc2cccc(C(=O)N(C)C)c2O)c(=O)c1=O)c1ccc(C)o1 [navarixin],ozone inhalation-induced sputum PMN recruitment,healthy subjects,inhibited
